Square brackets hold non-standard residues; d marks the D form. Peptide text beside a SMILES is read from it. pS = N[C@@H](COP(=O)(O)O)C(=O)O
Legend:
14-3-3ζ = 14-3-3ζ (UniProt P63104); experiment: co-IP, anti-HA IP, Myc/FLAG blot; conditions: reference: wild type PDE8A; sites S359
[1] = test system: DN-PDE8A (D726A)–14-3-3ζ interaction; experiment: Co-immunoprecipitation of DN-PDE8A with HA-14-3-3ζ in treated HEK293T cells; assay type: cell-based, human; conditions: forskolin 100 μM, 15 min; Fig. 3D
[2] = test system: D726A PDE8A mutant (DN-PDE8A); conditions: cited from earlier work
[3] = test system: PDE8A–14-3-3ζ interaction; experiment: Co-immunoprecipitation of PDE8A with HA-14-3-3ζ in treated HEK293T cells; assay type: cell-based, human; conditions: for change of PDE8A–14-3-3ζ interaction, PKC activator/inhibitor: 1 μM, Fig. 3B
[4] = molecular target: KA14P (phosphorylated PDE8A peptide) (human); experiment: NMR titration
14-3-3ζ protein = molecular target: T1, 14-3-3ζ protein (Homo sapiens, UniProt P63104); experiment: 31P NMR titration of KA14P with 14-3-3ζ protein; assay type: binding
T1 sequence (P63104 1-245): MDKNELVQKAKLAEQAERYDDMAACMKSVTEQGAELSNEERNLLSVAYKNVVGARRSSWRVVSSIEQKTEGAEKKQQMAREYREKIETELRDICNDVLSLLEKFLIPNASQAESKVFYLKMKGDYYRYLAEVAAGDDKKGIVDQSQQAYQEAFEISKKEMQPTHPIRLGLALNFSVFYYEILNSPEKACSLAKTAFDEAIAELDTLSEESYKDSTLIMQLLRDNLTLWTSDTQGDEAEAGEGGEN
Outline: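 Human 14-3-3ζ expressed from pQE30 in E. coli M15 (0.5 mM IPTG, 3 h, 37 °C), Ni-NTA purified, and stored in 10 mM phosphate pH 6.1 with 50 mM NaCl. Peptide held at 500 μM. Spectra taken with 512 scans, 16 dummy scans and a 10 s recycle delay. A 20 Hz exponential line broadening was applied before Fourier transformation.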

PDE8A = conditions: background statement; ref not stated; cited from earlier work

**Q.** With “PDE8A (phosphodiesterase 8A) (from UniProt O60658) S359A” as the compound, how does the “binding against the reference” value (14-3-3ζ) read?
**A.** lost

**Q.** Which “interaction of DN-PDE8A with 14-3-3ζ” value [1] does the source give for `C=C[C@@]1(C)CC(=O)[C@]2(O)[C@@]3(C)[C@@H](O)CCC(C)(C)[C@@H]3[C@H](O)[C@H](OC(C)=O)[C@@]2(C)O1` [forskolin] here?
**A.** increased further

**Q.** And the “phosphorylation of DN-PDE8A by PKA following treatment” value [2]?
**A.** rapidly phosphorylated

**Q.** And the “association of PDE8A and 14-3-3ζ, PKA activator” value ([3]; 100 μM, 15 min, serum-free, anti-HA IP, at least three repeats, Fig. 3A)?
**A.** increased association

**Q.** With “purified recombinant 14-3-3ζ (from UniProt P63104 1-245) (natural protein)” as the compound, how does the Kd [4] read?
**A.** 11.3 µM

**Q.** For `CC(C)C[C@H](NC(=O)[C@H](COP(=O)(O)O)NC(=O)CNC(=O)[C@H](CCCCN)NC(=O)[C@H](CCCNC(=N)N)NC(=O)[C@H](CCCNC(=N)N)NC(=O)[C@H](CC(=O)O)NC(=O)[C@@H](N)CCCCN)C(=O)N[C@@H](CC(=O)O)C(=O)N[C@H](C(=O)N[C@@H](CCCCN)C(=O)N[C@@H](C)C(=O)N[C@H](C(=O)N[C@@H](C)C(=O)O)C(C)C)C(C)C` [KA14P] (H-KDRRKG[pS]LDVKAVA-OH), which Kd (14-3-3ζ protein) is on record?
**A.** 11.3 ± 0.18 µM

**Q.** Which “change of PDE8A–14-3-3ζ interaction, PKC activator/inhibitor” value ([3]; 15 min) does the source give for `CN(C)CCCn1cc(C2=C(c3c[nH]c4ccccc34)C(=O)NC2=O)c2ccccc21` [GX109203X] here?
**A.** no change of interaction

**Q.** For `O=S(=O)(NCCNC/C=C/c1ccc(Br)cc1)c1cccc2cnccc12` [H89], which “association of PDE8A and 14-3-3ζ, PKA inhibitor” value ([3]; 100 μM, 15 min pretreatment, then forskolin 100 μM, 15 min, anti-HA IP, Fig. 3A) is on record?
**A.** association decreased

**Q.** Which “PDE8A–14-3-3ζ interaction, activator of PI3K” value ([3]; 200 μM, 30 min, Fig. 3C) does the source give for “insulin: human insulin; activator of PI3K” here?
**A.** remained unchanged

**Q.** With `CC(C)Cn1c(=O)n(C)c(=O)c2[nH]cnc21` [IBMX, 3-isobutyl-1-methylxanthine] as the compound, how does the “sensitivity of PDE8A to inhibitor” value (PDE8A) read?
**A.** insensitive

**Q.** With `COc1ccc(Cl)c(Nc2nc3ccccc3nc2NS(=O)(=O)c2cccc(NC(=O)C(C)(C)N)c2)c1` [pilaralisib] as the compound, how does the “PDE8A–14-3-3ζ interaction, inhibitor of PI3K” value ([3]; 100 μM, 30 min, Fig. 3C) read?
**A.** remained unchanged

**Q.** Which “change of PDE8A–14-3-3ζ interaction, PKC activator/inhibitor” value ([3]; 15 min) does the source give for `CCCCCCCCCCCCCC(=O)O[C@@H]1[C@@H](C)[C@@]2(O)[C@@H](C=C(CO)C[C@]3(O)C(=O)C(C)=C[C@@H]23)[C@@H]2C(C)(C)[C@]12OC(C)=O` [PMA, phorbol 12-myristate 13-acetate] here?
**A.** no change of interaction
